How the values were obtained:
Mus musculus [1] = experiment: Maximum soluble dosage which induces toxicity in mice when administered intraperitoneally was determined; assay type: organism-based; conditions: in vivo, ip
In short: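 Drug was solubilized just before use and given as a single ip bolus at 0.01 mL/g, 24 h after ip inoculation of 1 x 10^6 L1210 cells in BD2F1 mice. This gave a dose 10 times the solubility (mg/mL) in mg/kg. Deaths were assigned to compound toxicity or leukemia by temporal pattern of death and necropsy findings.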

L1210 = experiment: Percentage of viable L1210 leukemia cells killed by single treatment with the compound; assay type: ADME, cell-based; conditions: mouse
Mus musculus [2] = organism: Mus musculus; experiment: Antileukemic activity in BD2F1 mice inoculated with 1 x 10E6 L1210 cells.; assay type: functional
In short: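 BD2F1 mice were inoculated ip on day 0 with 1 x 10^6 L1210 cells and given one ip bolus 24 h later (0.01 mL/g; water or Me2SO vehicle; dose 10x solubility in mg/mL, lowered if lethally toxic). Controls got saline. Six mice per group. %T/C = mean treated life span / mean control life span x 100, pooled over four studies with 10 controls each.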

Structure (SMILES)	Dosage (Mus musculus [1]) [mg/kg]	Cells killed (L1210) [%]	T/C (Mus musculus [2]) [%]
CSc1nc(N)nc2c1ncn2[C@@H]1O[C@H](CO)[C@@H](O)[C@H]1O	37	0	98
CCCCCn1cnc2c(SN)nc(N)nc21	47	70	118
CCCCCCn1cnc2c(SN)nc(N)nc21	105	87	119
CCCCCCn1cnc2c(S)ncnc21	44	87	147
CS(=O)(=O)c1nc(N)nc2c1ncn2[C@H]1C[C@H](O)[C@@H](CO)O1	800	–	–
C[S+]([O-])c1nc(N)nc2c1ncn2[C@H]1C[C@H](O)[C@@H](CO)O1 (stereo partly drawn)	800	–	–
CSc1nc(N)nc2c1ncn2[C@H]1C[C@H](O)[C@@H](CO)O1	800	–	–
CCCCCCn1cnc2c([S+](N)[O-])ncnc21 (stereo not drawn)	800	–	–
CCCCCn1cnc2c([S+](N)[O-])ncnc21 (stereo not drawn)	480	90	134
CCCCCCn1cnc2c(S)nc(N)nc21	110	72	118
CCCCCCn1cnc2c([S+](N)[O-])nc(N)nc21 (stereo not drawn)	460	93	121
CCCCCn1cnc2c([S+](N)[O-])nc(N)nc21 (stereo not drawn)	106	72	117
CCCCCn1cnc2c(S)ncnc21	41	91	141
CCCCCn1cnc2c(S)nc(N)nc21	40	92	149
CCCCCCn1cnc2c(SN)ncnc21	410	75	116
Nc1nc([S+](N)[O-])c2ncn(CCCCCCO)c2n1 (stereo not drawn)	39	96	139
Nc1nc([S+]([O-])Cc2ccccc2)c2ncn(C3O[C@H](CO)[C@@H](O)[C@H]3O)c2n1 (stereo partly drawn)	37	97	137
NSc1nc(N)nc2c1ncn2C1O[C@H](CO)[C@@H](O)[C@H]1O (stereo partly drawn)	22	99.8	170
Nc1nc([S+](N)[O-])c2ncn(C3O[C@H](CO)[C@@H](O)[C@H]3O)c2n1 (stereo partly drawn)	173	99.8	167
C[S+]([O-])c1nc(N)nc2c1ncn2C1O[C@H](CO)[C@@H](O)[C@H]1O (stereo partly drawn)	480	71	114
Nc1nc(S(=O)(=O)Cc2ccccc2)c2ncn(C3O[C@H](CO)[C@@H](O)[C@H]3O)c2n1 (stereo partly drawn)	104	76	115
CS(=O)(=O)c1nc(N)nc2c1ncn2C1O[C@H](CO)[C@@H](O)[C@H]1O (stereo partly drawn)	104	0	96
